Measurements gathered from unrelated publications.
Lines come from different studies, so protocols differ.
Cell line: CCRF-CEM
Effect on: cell growth or viability

| SMILES | test | conditions | IC50 |
| --- | --- | --- | --- |
| COc1cc(C(=O)c2cc3c(-c4ccccc4)c(OC)ccc3o2)cc(OC)c1OC |  | 72 h | > 50 µM |
| N#Cc1ccc(NC(=S)NN=Cc2ccc([N+](=O)[O-])cc2)cc1 |  | 72 h | > 200 µg/mL |
| COc1ccc2[nH]cc(CCNc3nccc(Nc4cccc5c4ccn5C)n3)c2c1 | fluorescence | 72 h | 0.01 µM |
| CSc1ccc(NC(=S)NN)cc1 |  | 72 h | 20 µg/mL |
| O=C(c1ccccc1)c1cc2c(-c3ccccc3)c(O)ccc2o1 |  | 72 h | 34 µM |
| CC(C(=O)NC1CCCCC1)c1cccc(C(OC(=O)NC2CCCCC2)c2ccccc2)c1 (centres unmarked) |  | 72 h | 15 µM |
| COc1ccc2c(N)c(C(=O)c3cc(OC)c(OC)c(OC)c3)[nH]c2c1 |  | 72 h | 0.32 µM |
| COc1ccc2c(N)c(C(=O)c3cc(OC)c(OC)c(OC)c3)sc2c1 |  | 48 h | 0.0077 µM |
| CC(C(=O)NOCc1ccccc1)c1cccc(C(OC(=O)NOCc2ccccc2)c2ccccc2)c1 (centres unmarked) |  | 72 h | 14 µM |
| N#Cc1ccc(NC(=S)NN)cc1 |  | 72 h | 21 µg/mL |
| CC(C(=O)NC1CCCC1)c1cccc(C(OC(=O)NC2CCCC2)c2ccccc2)c1 (centres unmarked) |  | 72 h | 12 µM |
| N#Cc1ccc(NC(=S)NN=Cc2ccc(F)cc2)cc1 |  | 72 h | 38 µg/mL |
| CC(C(=O)NCCc1ccccc1)c1cccc(C(OC(=O)NCCc2ccccc2)c2ccccc2)c1 (centres unmarked) |  | 72 h | 14 µM |
| COc1ccc2c(N)c(C(=O)c3cc(OC)c(OC)c(OC)c3)n(C)c2c1 |  | 72 h | 0.071 µM |
